High-throughput results: PubChem BioAssay, Johns Hopkins Ion Channel Center
Hits are enriched below; roughly 3.7% of the tested compounds scored in any of these assays.
hERG protect = hERG (human) protection from proarrhythmic block; actives 0.51% (n = 310,000); activation (rescue from dofetilide block), less the hit threshold, % at 10 µM; AID 1511; CHO-hERG, FluxOR thallium flux, dofetilide IC70 present; Q12809;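 active = activation above the mean of controls blocked by dofetilide plus 5 SD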;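 note: thallium influx through hERG after potassium depolarization seen as dye fluorescence rise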
KCNQ1 inh = human KCNQ1 channel inhibition | actives 1.3% (n = 310,000) | P51787 | B-score at 10 µM | CHO-K1 KCNQ1, FluxOR thallium flux fluorescence; active compounds read high;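 active = compounds whose thallium flux B-score, printed positive for inhibition, exceeds three library SD while starting fluorescence stays within three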;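 note: channel opened by potassium depolarization with thallium stimulus after 20 min compound exposure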
KCNK3 inh = human KCNK3 channel inhibition, primary screen; O14649; CHO-KCNK3 thallium flux, FluxOR fluorescence; active compounds read low; B-score at 10 µM; actives 0.84% (n = 340,000); AID 602410;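 active = B-score under library mean minus 4 SD, starting fluorescence ratio at most library mean plus 5 SD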;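 note: more negative B-score means stronger inhibition of thallium flux through KCNK3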
Target sequence (O14649 whole entry, looked up): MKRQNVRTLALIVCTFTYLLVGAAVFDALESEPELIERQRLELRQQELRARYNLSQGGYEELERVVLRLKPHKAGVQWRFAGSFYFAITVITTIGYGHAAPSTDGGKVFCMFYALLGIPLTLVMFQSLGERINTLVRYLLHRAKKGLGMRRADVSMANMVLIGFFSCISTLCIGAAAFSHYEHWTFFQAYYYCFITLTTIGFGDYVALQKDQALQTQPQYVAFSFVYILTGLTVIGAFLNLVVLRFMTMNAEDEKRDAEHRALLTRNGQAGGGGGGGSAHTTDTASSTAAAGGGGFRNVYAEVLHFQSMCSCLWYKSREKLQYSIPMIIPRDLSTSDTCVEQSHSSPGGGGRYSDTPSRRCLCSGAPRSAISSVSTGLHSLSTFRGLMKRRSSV
KCNQ1 act = potentiators or activators of human KCNQ1 potassium channel; P51787; CHO-K1 KCNQ1, thallium flux FluxOR fluorescence; active compounds read high; B-score at 10 µM; actives 0.35% (n = 310,000); AID 2648;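 active = fluorescence ratio B-score, a plate-corrected score, at least three library SD, with initial intensity B-score within 5 SD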
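Test system: CHO-K1 cells stably expressing KCNQ1 / Medium: assay buffer / Also added: depolarizing K+/Tl+ stimulus, K2SO4 and Tl2SO4 each 12.5 mM in 5x stock / Incubation: 90 min dye loading and 20 min compound exposure, both at room temperature / Signal: thallium influx via FluxOR fluorescence, kinetic imaging / Evaluation: B score of baseline-normalized fluorescence ratio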
KCNK9 block = inhibitors of human KCNK9 two-pore domain potassium channel | actives 1.2% (n = 310,000) | AID 488922 | B-score at 10 µM | HEK293 KCNK9, FluxOR thallium flux fluorescence; active compounds read low | Q9NPC2;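 active = ratio B-score over 3 SD below the library mean, with starting fluorescence within 5 SD of its mean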;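 note: negative B-score means less thallium flux so channel inhibition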
Kir21 inh = blocks the mouse Kir2.1 inward-rectifier potassium channel; P35561; actives 0.85% (n = 310,000); AID 1672; B-score at 10 µM; HEK293-Kir2.1, FluxOR thallium flux fluorescence; active compounds read low;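 active = fluorescence ratio B-score at or below minus 3 SD of library scores, with starting-brightness B-score within 2 SD, cut at about -4.2 in these data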;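 note: channel flux triggered by added potassium and thallium sulfate stimulus; B-score of peak minus minimum fluorescence over baseline after thallium stimulus; more negative B-score means stronger Kir2.1 block with less thallium influx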
KCNK9 block conf = human KCNK9 inhibitor confirmation; HEK293 KCNK9 cells, FluxOR thallium flux fluorescence; inhibition, % at 10 µM; AID 492992; shares compounds with KCNK9 block; actives 43% (n = 4,900);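 active = thallium signal inhibited by more than 5 SD of the compound-free buffer control wells, on both duplicate plates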;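 note: 0% = assay buffer control wells without compound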
Kir21 sel = selectivity of KCNK9 modulators against mouse Kir2.1 | shares compounds with KCNK9 block | Kir2.1 cells, FluxOR thallium flux fluorescence | inhibition, % at 10 µM | actives 4% (n = 4,900) | AID 492993;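 active = thallium signal drop more than 5 SD beyond the mean of the no-compound control wells, seen in both duplicate plates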;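 note: signal is fluorescence rise after thallium addition divided by baseline fluorescence; plate controls were assay buffer only for no effect and full block by chlorpromazine control for full effect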
HEK293 Tl ctr = non-induced cell nonspecific activity of KCNK9 modulators. actives 40% (n = 4,900). shares compounds with KCNK9 block. non-induced KCNK9-HEK293, FluxOR thallium flux. inhibition, % at 10 µM. AID 492997;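 active = thallium signal drop beyond 5 SD of the untreated control mean, on both duplicate plates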;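 note: plate controls were buffer only IC0 wells for no effect and SID17386958 at its maximal inhibitory level for full effect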
* hit, by the source's call.

CCN(C(=O)c1ccc(S(=O)(=O)N2CCOCC2)cc1)C1CCS(=O)(=O)C1 (stereo unspecified) was read as hERG protect -3, KCNQ1 inh inactive, KCNK3 inh inactive, KCNQ1 act inactive, KCNK9 block inactive and Kir21 inh 2.
Screening O=C(NCc1ccccc1)C1=C[C@H](c2ccc3c(c2)OCO3)C[C@H](OCc2ccc(CO)cc2)O1 returned hERG protect -22, KCNQ1 inh inactive, KCNK3 inh inactive, KCNQ1 act inactive, KCNK9 block inactive and Kir21 inh -0.64.
For Cc1ccc(SCc2ccc(C(=O)N3CCCCC3)cc2)cc1 the results were hERG protect -6, KCNQ1 inh inactive, KCNK3 inh inactive, KCNQ1 act inactive, KCNK9 block inactive, Kir21 inh 0.86, KCNK9 block conf inactive, Kir21 sel inactive and HEK293 Tl ctr inactive.
Screening Cc1ccc(NS(=O)(=O)c2ccc3c(c2)NC(=O)CCS3)cc1C returned hERG protect -11, KCNQ1 inh inactive, KCNK3 inh inactive, KCNQ1 act inactive, KCNK9 block inactive and Kir21 inh -1.2.
`Cc1cc(C)c(C(=O)C(C)OC(=O)c2ccc(Cl)nc2)cc1C` (stereo unspecified) gave hERG protect -9, KCNQ1 inh inactive, KCNK3 inh inactive, KCNQ1 act inactive, KCNK9 block inactive, Kir21 inh 0.44, KCNK9 block conf inactive, Kir21 sel inactive and HEK293 Tl ctr inactive.
For Cc1ccc(NS(=O)(=O)c2cc(C(=O)NCCSc3ccc(C)cc3)ccc2C)cc1 the results were hERG protect -3, KCNQ1 inh inactive, KCNK3 inh inactive, KCNQ1 act inactive, KCNK9 block inactive, Kir21 inh -0.29, KCNK9 block conf inactive, Kir21 sel inactive and HEK293 Tl ctr inactive.
For COc1ccc(-c2noc3c2-c2nc(C4CCCCC4)sc2CC3)cc1 the results were hERG protect -16, KCNQ1 inh inactive, KCNK3 inh inactive, KCNQ1 act inactive, KCNK9 block inactive, Kir21 inh -1.8, KCNK9 block conf inactive, Kir21 sel inactive and HEK293 Tl ctr 24%*.
`Cc1ccc(SCC2(O)CCN(S(=O)(=O)c3ccc(Cl)cc3)CC2)cc1` gave hERG protect -10, KCNQ1 inh inactive, KCNK3 inh inactive, KCNQ1 act 80*, KCNK9 block inactive, Kir21 inh -1.1, KCNK9 block conf inactive, Kir21 sel inactive and HEK293 Tl ctr inactive.
Brc1ccc(N/N=C(/N=Nc2nn[nH]n2)c2ccccc2)cc1 was read as hERG protect -7, KCNQ1 inh 12*, KCNK3 inh inactive, KCNQ1 act inactive, KCNK9 block inactive, Kir21 inh -0.58, KCNK9 block conf inactive, Kir21 sel inactive and HEK293 Tl ctr inactive.
For CSc1ccc(CN(C)CC(=O)NC(=O)NC(C)(C)C)cc1 the results were hERG protect -9, KCNQ1 inh inactive, KCNK3 inh inactive, KCNQ1 act inactive, KCNK9 block inactive, Kir21 inh -1.2, KCNK9 block conf inactive, Kir21 sel inactive and HEK293 Tl ctr inactive.
`O=[N+]([O-])c1cccc(-c2ccc(C(=S)N3CCN(c4ccccc4)CC3)o2)c1` gave hERG protect -12, KCNQ1 inh inactive, KCNK3 inh inactive, KCNQ1 act inactive, KCNK9 block -8.3*, Kir21 inh 0.88, KCNK9 block conf 33%*, Kir21 sel inactive and HEK293 Tl ctr 42%*.
N#Cc1nc(COc2ccc(F)cc2)oc1N1CCCCC1 was read as hERG protect -14, KCNQ1 inh inactive, KCNK3 inh inactive, KCNQ1 act inactive, KCNK9 block inactive, Kir21 inh -0.32, KCNK9 block conf inactive, Kir21 sel inactive and HEK293 Tl ctr inactive.
COc1ccc(OC)c(C(=O)NC(CC(N)=O)c2ccc(N3CCC(Cc4ccccc4)CC3)c([N+](=O)[O-])c2)c1 (stereo unspecified) was read as hERG protect -16, KCNQ1 inh inactive, KCNK3 inh inactive, KCNQ1 act inactive, KCNK9 block -11*, Kir21 inh -1.8, KCNK9 block conf 55%*, Kir21 sel inactive and HEK293 Tl ctr inactive.
Screening CCOP(=O)(OCC)c1nc(-c2cccc3ccccc23)oc1NCCc1ccc(OC)cc1 returned hERG protect -12, KCNQ1 inh inactive, KCNK3 inh inactive, KCNQ1 act inactive, KCNK9 block inactive, Kir21 inh -0.26, KCNK9 block conf inactive, Kir21 sel inactive and HEK293 Tl ctr 28%*.
CCc1nnc(NS(=O)(=O)c2ccc(NCc3cc(Br)ccc3O)cc2)s1 was read as hERG protect -16, KCNQ1 inh inactive, KCNK3 inh inactive, KCNQ1 act inactive, KCNK9 block inactive, Kir21 inh 2.3, KCNK9 block conf inactive, Kir21 sel inactive and HEK293 Tl ctr inactive.
`COc1cc(OC)c(CN2CCCCCCC2)cc1Br` gave hERG protect -1, KCNQ1 inh inactive, KCNK3 inh inactive, KCNQ1 act inactive, KCNK9 block inactive and Kir21 inh 2.
Screening CCN(CC)C(=O)CSc1ncnc2c1nnn2-c1ccc(OC)cc1 returned hERG protect -10, KCNQ1 inh inactive, KCNK3 inh inactive, KCNQ1 act inactive, KCNK9 block inactive and Kir21 inh 0.34.
`COc1ccc(C(=O)N/N=C/c2c[nH]c3ccccc23)cc1` gave hERG protect -8, KCNQ1 inh inactive, KCNK3 inh inactive, KCNQ1 act inactive, KCNK9 block inactive and Kir21 inh 0.11.
For Cc1ccc(NC(=O)CSc2nnc3ccccn23)cc1S(=O)(=O)N1CCOCC1 the results were hERG protect -4, KCNQ1 inh inactive, KCNK3 inh inactive, KCNQ1 act inactive, KCNK9 block inactive and Kir21 inh -1.3.
CCOc1ccccc1CNS(=O)(=O)c1ccc2c(c1)oc(=O)n2C was read as hERG protect -2, KCNQ1 inh inactive, KCNK3 inh inactive, KCNQ1 act inactive, KCNK9 block inactive and Kir21 inh -2.2.
CC1(C)Oc2ccc3ccc(=O)oc3c2/C(=C/NC2CCCCC2)C1=O was read as hERG protect -8, KCNQ1 inh 8*, KCNK3 inh inactive, KCNQ1 act inactive, KCNK9 block -11*, Kir21 inh 0.63, KCNK9 block conf 35%*, Kir21 sel inactive and HEK293 Tl ctr 34%*.
`Cc1cc(C)cc(NC(=S)NC2CC3CCC(C2)N3Cc2ccco2)c1` (stereo unspecified) gave hERG protect -12, KCNQ1 inh inactive, KCNK3 inh inactive, KCNQ1 act inactive, KCNK9 block inactive and Kir21 inh -1.1.
